Results on 14 compounds are retold here after ChEMBL document CHEMBL5136979, “An Open Drug Discovery Competition: Experimental Validation of Predictive Models in a Series of Novel Antimalarials” (J Med Chem, 2021).

For assay [1], the system named is Plasmodium falciparum. Briefly: Antimalarial activity against chloroquine-sensitive Plasmodium falciparum 3D7 assessed as parasite growth inhibition. Type of assay: functional, organism-based. Summed up:
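P. falciparum 3D7 asexual blood stages grown in 5% human RBC suspension in RPMI 1640 with 0.5% Albumax II, 12 mM bicarbonate, 0.2 mM hypoxanthine (pH 7.3), gentamicin, 37 °C, 1% O2/3% CO2/N2. 10-point, 1-in-3 dilution series from 10 or 25 μM top. SYBR Green I DNA fluorescence (ex 485/em 528 nm). IC50 from ≥3 independent experiments.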

Assay [2] deals with Plasmodium falciparum. Kind of assay: Inhibition of Plasmodium falciparum Dd2 ATP4 assessed as increase in cytosolic [Na+] at 1 uM by fluorescence spectrometry. Summed up:
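Dd2 trophozoites freed from erythrocytes with saponin (0.05% w/v final), loaded with Na+-sensitive dye SBFI. Fluorescence measured and calibrated at 37 °C in plate reader or 1 mL cuvette suspensions. Compound tested at 1 μM. Scored as active if it raised cytosolic [Na+] like 50 nM cipargamin.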

For assay [3], the system named is Plasmodium falciparum. Briefly: Inhibition of Plasmodium falciparum Dd2 ATP4 assessed as increase in cytosolic pH at 5 uM by fluorescence spectrometry. In outline: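 Saponin-isolated (0.05% w/v final) Dd2 trophozoites loaded with pH-sensitive dye BCECF. Fluorescence read and calibrated at 37 °C in plate reader or 1 mL suspensions. Compound at 5 μM. Scored as active if it caused cytosolic alkalinization like 50 nM cipargamin.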

Calls of active or inactive are those of the source.

One may read the IC50 as the point on the concentration scale where inhibition reaches its midpoint. `FC(F)Oc1ccc(-c2nnc3cncc(OCC(F)(F)F)n23)cc1`: in the assay on Plasmodium falciparum [1], the IC50 is more than 10 µM.
In the case of `O=C(Nc1ccc(F)c(Cl)c1)c1cncc2nnc(-c3ccc(OC(F)F)cc3)n12`, the inhibition entry with Plasmodium falciparum [2] and in the assay on Plasmodium falciparum [3] was “Active” in each case. Further, the IC50 in the assay with Plasmodium falciparum [1] worked out at 0.191 µM.
As for `Cc1ccc(COc2cncc3nnc(-c4ccc(C(C)C)cc4)n23)cn1`, the half-maximal inhibitory concentration (IC50) in the assay on Plasmodium falciparum [1] was more than 25 µM.
As to `FC(F)Oc1ccc(-c2nnc3cncc(OCCc4ccccc4)n23)cc1`, the inhibition entry in the assay with Plasmodium falciparum [2] and with Plasmodium falciparum [3] was “Active” each time. The IC50 in the assay on Plasmodium falciparum [1] was 0.37 µM.
For `Fc1ccc(CCNc2cn3c(-c4ccc(OC(F)F)cc4)nnc3cn2)cc1`, the IC50 with Plasmodium falciparum [1] was more than 10 µM.
Regarding `NCc1cccc(CCOc2cncc3nnc(-c4ccc(Cl)cc4)n23)c1`, the half-maximal inhibitory concentration (IC50) with Plasmodium falciparum [1] worked out at 10 µM.
Regarding `CC(O)COc1cncc2nnc(-c3ccc(OC(F)F)cc3)n12` (stereo not drawn), in the assay with Plasmodium falciparum [1], the IC50 is more than 25 µM.
Turning to `O=C(Nc1ccc(Cl)cc1)c1cncc2nnc(-c3ccc(OC(F)F)cc3)n12`, the inhibition result with Plasmodium falciparum [2] and in the assay on Plasmodium falciparum [3] was “Active” throughout. Further, the IC50 in the assay with Plasmodium falciparum [1] was found to be 5 µM.
As for `O=C(NCc1cccc(C(F)(F)F)c1Cl)c1cncc2nnc(-c3ccc(OC(F)F)cc3)n12`, the inhibition result with Plasmodium falciparum [2] and in the assay on Plasmodium falciparum [3] was “Active” in each case. The IC50 in the assay on Plasmodium falciparum [1] worked out at 0.309 µM.
In the case of `O=C(Nc1ccnc(C(F)(F)F)c1)c1cncc2nnc(-c3ccc(OC(F)F)cc3)n12`, the inhibition entry in the assay on Plasmodium falciparum [2] and in the assay on Plasmodium falciparum [3] was “Active” each time. For the same compound, the IC50 in the assay on Plasmodium falciparum [1] was 0.14 µM.
Consider `O=C(Cc1cccc(Cl)c1)Nc1cn2c(-c3ccc(OC(F)F)cc3)nnc2cn1`, for which the IC50 in the assay with Plasmodium falciparum [1] was more than 10 µM.
Still for that read-out and setting: as for `FC(F)Oc1ccc(-c2nnc3cncc(OCCc4ccco4)n23)cc1`, the figure is 1.24 µM.
`CC(C)(C)Oc1ccc(-c2nnc3cncc(OCC(O)c4ccc(F)c(F)c4)n23)cc1` (stereo not drawn): the inhibition result in the assay with Plasmodium falciparum [2] and with Plasmodium falciparum [3] was “Active” in each case. In the assay with Plasmodium falciparum [1], the IC50 is 0.46 µM.
For the compound `Nc1cccc(CCOc2cncc3nnc(-c4ccc(Cl)cc4)n23)c1`, the inhibition result in the assay with Plasmodium falciparum [2] and with Plasmodium falciparum [3] was “Active” in each case. The IC50 in the assay with Plasmodium falciparum [1] turned out to be 2.42 µM.
